# Mdm2-MdmX inh – inhibitors of human Mdm2-MdmX association, primary screen, cell-based, luminescence, split luciferase, SaOS-2, uHTS | SaOS-2 split-luciferase Mdm2/MdmX complementation | inhibition, % at 8 µM | 330,000 compounds, 3% hits | AID 485346, 2010;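 active means inhibition of at least 50% at 8 µM in the primary screen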
# Target sequence (O15151 whole entry, looked up): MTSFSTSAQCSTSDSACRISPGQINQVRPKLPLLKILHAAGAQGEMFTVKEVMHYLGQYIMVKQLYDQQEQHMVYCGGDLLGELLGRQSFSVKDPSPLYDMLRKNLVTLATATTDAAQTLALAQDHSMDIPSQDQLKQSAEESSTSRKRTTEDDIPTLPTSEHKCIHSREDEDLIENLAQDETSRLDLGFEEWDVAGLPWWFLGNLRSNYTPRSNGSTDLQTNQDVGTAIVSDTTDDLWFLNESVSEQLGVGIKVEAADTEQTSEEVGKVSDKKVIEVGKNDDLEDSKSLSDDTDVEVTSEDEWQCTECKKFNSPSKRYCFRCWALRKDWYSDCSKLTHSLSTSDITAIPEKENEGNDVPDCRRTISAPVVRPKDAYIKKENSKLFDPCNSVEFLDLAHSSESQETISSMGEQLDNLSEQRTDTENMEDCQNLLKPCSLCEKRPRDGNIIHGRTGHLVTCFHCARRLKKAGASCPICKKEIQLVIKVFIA
# Target sequence (Q00987 whole entry, looked up): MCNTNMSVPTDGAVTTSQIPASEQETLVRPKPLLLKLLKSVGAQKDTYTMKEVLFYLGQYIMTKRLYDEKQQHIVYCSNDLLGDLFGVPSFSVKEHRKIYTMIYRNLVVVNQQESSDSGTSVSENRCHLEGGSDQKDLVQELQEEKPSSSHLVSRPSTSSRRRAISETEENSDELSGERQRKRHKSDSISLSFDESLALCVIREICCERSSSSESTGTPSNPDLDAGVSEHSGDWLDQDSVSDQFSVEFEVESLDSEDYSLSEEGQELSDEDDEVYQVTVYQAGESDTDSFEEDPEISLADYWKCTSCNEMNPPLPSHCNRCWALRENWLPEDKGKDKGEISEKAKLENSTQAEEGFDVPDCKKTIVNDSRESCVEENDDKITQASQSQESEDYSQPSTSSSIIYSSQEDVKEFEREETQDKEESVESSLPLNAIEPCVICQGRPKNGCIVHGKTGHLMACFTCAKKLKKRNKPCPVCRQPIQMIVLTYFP
# T cruzi inh – inhibitors of intracellular T. cruzi growth, primary screen, luminescence, NIH3T3 host cells; inhibition, % (concentration not given with the values); 300,000 compounds, 1.4% hits; T. cruzi beta-gal in NIH3T3, 90 h;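 active means mean inhibition across valid replicates above about 55%, limit read from the data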;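 further: signal also drops with host cell toxicity which is not excluded here; 0% = plate median of DMSO wells and 100% = zero luminescence signal; higher percent means less beta-gal luminescence so fewer parasites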
#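 Assay system: NIH/3T3 fibroblasts plus reporter T. cruzi. Amount: NIH/3T3 cells, 5,000 per well. Buffer or medium: DMEM, 2% fetal bovine serum. Doses: compound pinned at 50 nL/well, DMSO. Schedule: ≥90 h infection period, 3 h prior cell attachment. Signal: luminescent β-galactosidase signal after 60 min lysis. Read-out: parasite load inhibition, %.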
# CSC inhib – cancer stem cell viability inhibitors, primary screen, luminescence | 300,000 compounds, 1.1% hits | cancer stem cell-like cells viability | inhibition, % at 7.5 µM; in the data active means inhibition above about 75%; tested in HMLE shEcad cells
# aSyn 5UTR inh – MLPCN primary screen, SNCA 5' untranslated region; alpha-synuclein 5'UTR reporter, inhibitor activity; 300,000 compounds, 0.82% hits; inhibition, % (tested at 7.5 µM); in the data active means inhibition above about 60%;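 further: H4 neuroglioblastoma cells stably carrying SNCA 5'UTR luciferase fusion; 0% = DMSO wells and 100% = positive control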
# SKKanGAS inh – S. pyogenes SKKanGAS growth inhibitors in kanamycin, primary screen, streptokinase expression inhibitor project, SKKanGAS strain, BacTiter-Glo luminescence | 6 h | inhibition, % at 7.5 µM | 300,000 compounds, 1.3% hits | AID 1662, 2009;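 active means mean replicate score, as percent of positive control median, at least 50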;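 further: strain carries kanamycin resistance gene driven by streptokinase promoter and grows in 40 µg/ml kanamycin; loss of luminescence reflects streptokinase promoter inhibition or plain growth inhibition; 0% = median of DMSO wells and 100% = positive control at its reference dose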
# Mdm2 MdmX conf – Mdm2-MdmX complex disruptors, retested hits, confirmation, luminescence, single concentration; shares compounds with Mdm2-MdmX inh; Mdm2-MdmX binding, luminescent assay; inhibition, % at 8 µM; 10,000 compounds, 55% hits; AID 489028, 2010; in the data active means inhibition above about 40%
# FLuc counter – full-length luciferase signal inhibition, confirmation, counter-screen for Mdm2/MdmX interaction inhibitor project, cell-based, single concentration, SaOS-2; 6,200 compounds, 77% hits; SaOS-2 full-length luciferase counterscreen, luminescence; shares compounds with Mdm2-MdmX inh; inhibition, % at 8 µM;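 active means mean inhibition at 8 µM reaching about 37%, which flags the compound as non-specific, limit read from the data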;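 further: p53-null SaOS-2 cells with luciferase driven by a doxycycline-inducible promoter; compound on cells about two nights before reading with doxycycline added after day one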
# * marks the source's active call; other numbers are inactive results; i = inactive; ? = inconclusive; · = not tested or not shown. Most compounds without a hit are left out; they make up all but 5.4% or so of the library.
SMILES,Mdm2-MdmX inh,T cruzi inh,CSC inhib,aSyn 5UTR inh,SKKanGAS inh,Mdm2 MdmX conf,FLuc counter
COc1cc(OC)c(OC)cc1CCC(C)NCCC(c1ccccc1)c1ccccc1 (stereo not given),63.8*,27.2,16.4,15.6,8.1,50.2*,59.5*
Cc1nc(SCc2nc3ccccc3[nH]2)c2oc3cc(Br)ccc3c2n1,65.2*,·,15.3,·,·,11.9,·
O=C(c1cn(-c2ccccc2)nc1-c1cccs1)N1CCN(c2ccccc2)CC1,58.8*,-2.4,57.7,-26.0,35.7,48.0*,64.0*
COc1cc(/C=C/C(=O)c2ccc3c(c2)OCCO3)cc(Br)c1OCC(=O)N(C)C,95.3*,7.7,·,i,19.5,79.2*,56.2*
C=CCC[C@@H](Cc1ccc(F)cc1)C(=O)OC[C@H](Cc1c[nH]c2ccccc12)NC(=O)[C@H](CC=C)CC(=O)N(CCO)Cc1ccccc1,88.3*,·,·,·,·,22.5,74.2*
O=C(NC(=S)Nc1nc(-c2cccc([N+](=O)[O-])c2)cs1)c1cc(Cl)ccc1Cl,51.6*,16.1,43.3,21.9,8.9,-4.8,·
COc1ccc(C(=O)N/N=C/c2ccc3cccc(OCc4ccccc4)c3n2)cc1,59.3*,30.5,41.2,-35.8,37.0,16.0,·
Cc1nn(-c2ccccc2)c(C)c1/C=N/NC(=O)CSc1nc2ccccc2c(=O)n1-c1ccc(Br)cc1,74.2*,21.8,26.9,-47.0,20.7,65.2*,74.2*
CCC(C)NC(=O)Nc1ccc(Br)cc1 (stereo not given),-6.1,3.0,10.4,-73.2,-12.4,·,·
N/C(=N\c1nc2ccccc2o1)NC(=O)c1ccc(Cl)cc1,22.6,7.9,1.1,-86.9,-1.2,·,·
COCCNC(=S)N(CCc1c(C)[nH]c2ccc(F)cc12)Cc1cccs1,25.3,28.3,8.6,26.7,3.2,·,·
COc1cccc(/C=N/n2c(N)c(S(=O)(=O)c3cccs3)c3nc4ccccc4nc32)c1OC,82.7*,35.3,5.2,9.9,21.3,27.1,·
O=C1N(c2ccccc2C(F)(F)F)O[C@@]1(c1ccccc1)C1CCCCC1,87.5*,·,74.2,·,·,50.2*,52.0*
CC(=O)Nc1ccc(NC(=O)CC2(CC(=O)N3CCOCC3)CCCC2)cc1,6.0,·,·,·,·,·,·
C/C(=N\NC(=O)CSCc1ccc([N+](=O)[O-])cc1)c1ccccc1O,16.2,-8.5,8.3,-24.3,-6.7,·,·
COc1ccc(/C=C2\SC(=S)N(CCC(=O)Nc3ccc(O)cc3)C2=O)cc1,17.2,-13.5,7.2,-12.5,0.7,·,·
CC(=O)Nc1ccc(NC(=O)c2cc(=O)c3cc(C)cc(C)c3o2)cc1,67.2*,-1.5,27.2,-60.7,-5.1,54.2*,89.8*
Cc1cccc(S(=O)(=O)c2c(N)n(Cc3ccco3)c3nc4ccccc4nc23)c1,17.5,-16.0,3.6,17.3,34.4,·,·
Cc1ccc(S(=O)(=O)CCc2nnc(NC(=O)CCl)s2)cc1C,74.8*,43.5,-3.6,-55.1,-2.5,11.1,·
Cc1ccc(-n2c(N)c(C(=O)Nc3c(C)n(C)n(-c4ccccc4)c3=O)c3nc4ccccc4nc32)cc1,35.5,12.9,-19.3,15.1,24.5,·,·
COc1ccc(C2c3c(ncn(CCN4CCOCC4)c3=N)Oc3ccc4ccccc4c32)cc1 (stereo not given),70.6*,19.7,26.3,-17.3,2.3,55.1*,64.6*
O=C(N/N=C/c1sc(=O)n(Cc2ccc(Br)cc2)c1Cl)c1ccco1,59.1*,-4.1,-9.9,-32.2,31.1,3.0,·
Oc1ccc(N=Nc2ccc3c(c2)OCO3)c2ccccc12,93.8*,?,140.0*,8.2,88.2*,91.5*,58.6*
O=C1O/C(=C/c2ccccc2)c2ccccc21,18.0,-10.6,-12.0,-24.7,-4.5,·,·
Cc1c(CCC(=O)N2CCC(C(=O)NCCCCCC(=O)O)CC2)c(=O)oc2cc3oc4c(c3cc12)CCCC4,0.7,-16.0,-2.7,19.6,15.2,·,·
SMILES,Mdm2-MdmX inh,T cruzi inh,CSC inhib,aSyn 5UTR inh,SKKanGAS inh,Mdm2 MdmX conf,FLuc counter
O=C(Cc1n[nH]c(=O)[nH]c1=O)N/N=C/c1c(O)ccc2ccccc12,-6.7,-2.9,3.5,2.7,-1.6,·,·
O=c1cc(-c2ccc(O)c(O)c2)oc2cc(O)c(C3OC(CO)C(O)C(O)C3O)c(O)c12 (stereo not given),-2.8,-9.1,-13.6,-7.8,1.0,·,·
O=C(O)c1cccc(-c2ccc(/C=N/n3cnc4sc5c(c4c3=O)CCCC5)o2)c1,-8.9,2.9,-9.3,-14.3,7.6,·,·
CCO[C@H]1OC(C(=O)NCc2nc3ccccc3[nH]2)=C[C@@H](c2ccccc2)[C@@H]1CCCO,-5.1,-5.9,-6.1,5.3,3.5,·,·
COc1cc(CN2CCNC(=O)C2CC(=O)N2CCc3ccccc3C2)cc(OC)c1 (stereo not given),-2.5,-3.9,-9.9,-8.8,4.5,·,·
COC(=O)[C@H](Cc1c[nH]c2ccccc12)NC(=O)NCc1ccc(OC)cc1,-7.3,-21.2,-8.0,-2.1,-6.6,·,·
COc1ccc(N(CC(=O)NCc2ccccc2OC)S(=O)(=O)c2ccc(C)cc2)cc1Cl,19.6,27.3,-0.6,11.3,4.6,·,·
CCOC(=O)c1c(NC(=O)CSc2nnc(-c3c[nH]c4ccccc34)n2C)sc2c1CCCC2,60.9*,35.1,11.6,9.9,30.8,15.1,·

# Screening results deposited in PubChem BioAssay by several laboratories.
